Screening results from PubChem BioAssay.
Only some compounds are listed: those with a hit (about 1.9% of all), similar ones and a draw of the others.
Rad51 HR inh: human RAD51 strand exchange inhibitors, primary screen, biochemical, fluorescence; DNA repair protein RAD51 homolog 1 (Homo sapiens), Q06609; hRad51 DNA strand exchange, fluorescence dequenching; inhibition, % at 10 µM; AID 1385, 2008; hit rate 0.085% among 200,000;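 active = inhibition above 40% at the single screening dose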
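material = hRad51 filaments on single-stranded DNA | timing = filaments 15 min 37 °C, then compound 30 min | signal = FRET fluorescence dequenching, excitation 485 nm, emission 520 nm | benchmarks = control wells and blank wells on each plate | evaluation = percent inhibition relative to plate controls and blanks | compound = 10 µM final, single point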
HIF act: HIF pathway transcriptional activators, primary screen, cell-based, U2OS HRE-luciferase, luminescence. U2OS HRE-luciferase reporter; normalized: DMSO 0%, desferrioxamine 100%. activation, % at 7.5 µM (by protocol). hit rate 0.32% among 300,000;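 active = mean activation of at least 10% of the iron chelator positive control signal, with at least half of replicates also reaching 10%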
Hsp70 act: Hsp70 transcriptional activators, primary screen, cell-based, HeLa, Hsp70 promoter luciferase, luminescence, 10 µM. HeLa Hsp70 promoter luciferase reporter; scaled: vehicle 0, proteasome-inhibitor control 100%. hit rate 0.04% among 200,000. AID 1203, 2008. activation, % at 10 µM;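 active = activation above the mean across all tested compounds plus 3 SD, cutoff set per campaign, cut at about 5.5% in these data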
ABHD5 PLIN5 PPI: ABHD5-PLIN5 interaction inhibitors, primary screen, cell lysate, split luciferase complementation, luminescence | Split G. princeps luciferase complementation, 4 h | hit rate 0.78% among 360,000 | inhibition, % at 4 µM | AID 602281, 2012;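 active = inhibition above the mean inhibition across every tested compound plus 3 SD, cut at about 22% in these data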
Target sequence (Q00G26 whole entry, looked up): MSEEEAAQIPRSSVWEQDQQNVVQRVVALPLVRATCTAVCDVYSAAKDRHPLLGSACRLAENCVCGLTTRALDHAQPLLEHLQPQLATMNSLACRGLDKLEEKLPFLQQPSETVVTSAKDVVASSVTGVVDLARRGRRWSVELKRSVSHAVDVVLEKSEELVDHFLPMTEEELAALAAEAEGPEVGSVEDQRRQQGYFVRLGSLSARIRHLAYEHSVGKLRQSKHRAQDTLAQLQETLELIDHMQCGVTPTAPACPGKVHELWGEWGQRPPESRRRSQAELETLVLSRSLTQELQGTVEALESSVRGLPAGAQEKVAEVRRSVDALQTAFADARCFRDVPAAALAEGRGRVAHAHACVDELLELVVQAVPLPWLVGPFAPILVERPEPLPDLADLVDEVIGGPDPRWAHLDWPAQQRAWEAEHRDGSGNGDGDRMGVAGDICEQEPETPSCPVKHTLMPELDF
Target sequence (Q8WTS1 whole entry, looked up): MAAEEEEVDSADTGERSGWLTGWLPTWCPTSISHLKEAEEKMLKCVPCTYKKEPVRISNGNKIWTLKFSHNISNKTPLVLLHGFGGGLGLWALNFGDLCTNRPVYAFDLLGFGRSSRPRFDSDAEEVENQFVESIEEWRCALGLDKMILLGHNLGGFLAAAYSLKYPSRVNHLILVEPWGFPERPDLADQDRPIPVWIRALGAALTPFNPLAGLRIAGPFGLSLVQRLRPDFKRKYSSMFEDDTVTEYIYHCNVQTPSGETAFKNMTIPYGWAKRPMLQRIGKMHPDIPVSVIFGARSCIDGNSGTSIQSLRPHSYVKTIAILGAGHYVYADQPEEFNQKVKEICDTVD
H9c2 TAG inh: inhibitors of triacylglycerol accumulation, primary screen, cell-based, uHTS, fluorescence, H9c2 | hit rate 0.66% among 230,000 | inhibition, % at 12.5 µM | AID 651582, 2012 | H9c2 cells, Nile Red lipid (TAG) fluorescence; cells loaded with 200 µM oleic acid;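 active = pattern-corrected inhibition of lipid staining of at least 50% with the nuclear-stain viability signal not falling by more than 50%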
GAA850 FXN act: FXN promoter activators, primary screen, cell-based, luciferase luminescence, HEK293 lucGAA850; HEK293 lucGAA850 FXN promoter luciferase reporter, 24 h; percent of 10 µM SAHA response; activation, % at 6 µM; AID 540364, 2011; hit rate 0.56% among 360,000;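 active = activation above the average of all compounds screened plus 3 SD, cutoff fixed separately per campaign, cut at about 7.5% in these data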
ABHD5 PLIN5 conf: ABHD5-PLIN5 interaction inhibitors, confirmation, biochemical, luminescence. AID 651612, 2012. inhibition, % at 4 µM. shares compounds with ABHD5 PLIN5 PPI. hit rate 67% among 2,200; in the data active = inhibition above about 23%
HNF4 split-luc: HNF4 dimerization inhibitors, counter-screen for ABHD5-PLIN5 interaction inhibitor project, biochemical, split-luciferase complementation, luminescence | hit rate 77% among 2,200 | shares compounds with ABHD5 PLIN5 PPI | inhibition, % at 4 µM;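 active = mean inhibition across replicate wells exceeding the computed hit threshold, cut at about 13% in these data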;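 also: light from luciferase halves that rejoin when HNF4 fusion proteins dimerize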
Hits are given with their value; - = inactive; . = no result given.

SMILES	Rad51 HR inh	HIF act	Hsp70 act	ABHD5 PLIN5 PPI	H9c2 TAG inh	GAA850 FXN act	ABHD5 PLIN5 conf	HNF4 split-luc
COC(=O)CCS(=O)(=O)c1nc(-c2ccccc2)cc(C(F)(F)F)n1	-	-	-	51.0	.	-	85.2	104.7
O=C(/C=C/c1ccc2c(c1)OCCO2)c1ccccc1	.	-	.	27	-	-	56	43
C#CCOCCOCCOCCNc1nc(N2CCN(C(=O)CCCCCCCCCCNC(=O)[C@@H](CCC(=O)O)n3cc(CCCCCN)nn3)CC2)nc(N2CCN(C(=O)CCCCCCCCCCNC(=O)[C@H](CO)n3cc(CCCCCN)nn3)CC2)n1	.	.	.	36	-	-	-	-
CC1=NN(c2ccccc2)C(=O)/C1=C/C=C/c1ccccc1	.	-	-	25	-	-	98	90
COc1ccc(C=C(C(C)=O)C(=O)c2ccccc2)cc1	.	.	.	39.8	.	.	51.6	42.8
CCOC(=O)C1(Cc2ccccc2)CCCN(C(=O)c2cnn(CC)c2)C1 (stereo unspecified)	.	-	.	-	.	-	.	.
CN(C)CCCN(C(=O)/C=C/c1cccs1)c1nc2ccc(F)cc2s1	-	.	-	39	-	-	-	24
CCc1nc(OCc2ccco2)c2sc3nc4c(cc3c2n1)COC(C)(C)C4	-	.	-	32.7	-	-	47.0	73.6
CC(=O)N(c1ccc2oc(=O)sc2c1)S(=O)(=O)c1ccc(C(=O)O)cc1	.	-	.	25.3	.	-	-	81.6
Cc1ccc(C(=O)c2sc3c(c2N)c(=O)[nH]c(=O)n3CCc2ccccc2)cc1	-	-	-	-	.	-	.	.
COc1ccc(-c2csc3nc(-c4cccnc4)nc(Cl)c23)cc1OC	-	-	-	-	-	-	.	.
CC1CCCC(NC(=O)C2CCN(S(=O)(=O)N3CCCCC3)CC2)C1C (stereo unspecified)	-	-	-	-	-	-	.	.
C[C@@H]1CN([C@@H](C)CO)C(=O)c2cc(Br)cnc2O[C@H]1CN(C)S(=O)(=O)c1cccs1	.	.	.	-	-	-	.	.
Cc1nc2c(cnn2CCO)c(=O)[nH]1	.	.	.	-	-	-	.	.
CCN(CC)CCn1c(=S)[nH]c2cc(C(=O)N3CC(C)CC(C)C3)ccc2c1=O (stereo unspecified)	.	-	.	-	.	-	.	.
C#CCOCCOCCOCCNc1nc(N2CCOCC2)nc(N2CCN(C(=O)[C@H]([C@@H](C)CC)n3cc(CCCN=C(N)N)nn3)CC2)n1	-	-	-	-	-	-	.	.
O=Cc1cnc(N2CCOCC2)nc1	-	-	-	-	.	-	.	.
O=P(CCCCCCCCCP(=O)(c1ccccc1)c1ccccc1)(c1ccccc1)c1ccccc1	-	-	-	23.1	-	-	-	-
COc1ccccc1N(CC(=O)N/N=C/c1ccc(SC)cc1)S(C)(=O)=O	.	-	-	-	.	-	.	.
CC(C)(C)N1CSC(=S)N(Cc2ccccc2)C1	-	-	-	-	-	-	.	.
C[C@@H](c1ccccc1)N1C[C@H]2CCCN2c2cc(Br)ccc2S1(=O)=O	.	.	.	-	-	-	.	.
COc1ccc(OC)c2cc3ccccc3cc12	.	.	.	48	-	-	67	-
COc1ccc(CCNC(=O)/C=C/c2ccc3ccccc3n2)cc1OC	.	-	.	25	.	-	32	18
CCN1C(=O)CS/C1=N\S(=O)(=O)c1ccc(Cl)cc1	-	-	-	-	-	-	.	.
O=C1C=CC(=O)N1CCNc1ncc(C(F)(F)F)cc1Cl	-	-	-	45.2	-	-	61.4	107.0
SMILES	Rad51 HR inh	HIF act	Hsp70 act	ABHD5 PLIN5 PPI	H9c2 TAG inh	GAA850 FXN act	ABHD5 PLIN5 conf	HNF4 split-luc
COc1cc(CNCCN2CCOCC2)ccc1OCc1cccc(Cl)c1	-	-	-	-	.	-	.	.
Nc1c(C(=O)Nc2ccccc2)sc2nc(N3CCOCC3)c3c(c12)CCCC3	.	.	.	-	-	-	.	.
O=C(Nc1ccc(F)cc1F)C1CCN(S(=O)(=O)c2cccnc2)CC1	.	-	.	-	.	-	.	.
CCOC(=O)c1c(-c2ccc(C)o2)csc1NC(=O)CN(C)CC(=O)Nc1ccc(C)cc1	-	-	-	26.0	.	-	-	53.2
C#CCN(C[C@@H]1[C@@H](OC(=O)Nc2cccs2)[C@@H](OC(=O)Nc2cccs2)Cn2c(=O)ccc(=O)n21)S(=O)(=O)c1ccc(C)cc1	.	.	.	61	-	-	87	50
COc1cccc(CC(=O)OCC(=O)NC(C)c2ccc(F)cc2)c1 (stereo unspecified)	.	.	.	-	-	-	.	.
COc1cc(CNc2ccc(O)cc2)cc(Br)c1OCc1ccccc1	.	-	-	-	-	-	.	.
CC1CN(S(=O)(=O)c2cccc(C(=O)NCC3COc4ccccc4O3)c2)CC(C)O1 (stereo unspecified)	.	.	.	-	-	-	.	.
N#CC1=C(N)NC(=S)C(C(N)=O)C1c1ccccc1F (stereo unspecified)	-	-	.	38	-	-	-	84
O=S(=O)(c1ccccc1)N1CCC(n2cnc3ccccc32)CC1	.	-	.	-	.	-	.	.
CC1(C(=O)NCC(F)(F)F)CCN1C(=O)Cc1ccc(-c2ccccc2)cc1 (stereo unspecified)	.	.	.	-	-	-	.	.
O=C(Nc1ccc[n+](CC(=O)c2cccc3ccccc23)c1)c1ccccc1	-	-	-	24.0	-	-	-	-
COC(=O)[C@]1(Cc2ccccc2)N[C@H](CN(C)C(=O)Nc2ccc(C(F)(F)F)cc2)[C@@H]2C(=O)N(Cc3ccccc3)C(=O)[C@@H]21	.	.	.	-	-	-	.	.
CCCCC[C@@H](/C=C/C1C(=O)C=C[C@H]1C/C=C\CCCC(=O)OC)OC(C)=O (stereo partly specified)	.	.	.	28	-	-	42	63
COc1ccc(S(=O)(=O)N2CCc3ccccc32)cc1C(=O)Nc1ccc(C(N)=O)cc1	.	-	.	-	-	-	.	.
O=S(=O)(c1ccccc1)N1CCN(Cc2c(O)ccc3ccccc23)CC1	.	.	.	28.1	-	-	38.7	81.4
CCc1ccc2c(c1)/C(=C/C(=O)c1cccs1)C(=O)N2	-	-	-	83	-	-	90	96
O=C1N=c2ccc(Br)cc2=C1c1sc(=S)n(NS(=O)(=O)c2ccccc2)c1O	-	-	-	-	-	-	.	.
CN1CCN(C(=S)c2cn(Cc3ccc(Br)cc3)c3ccccc23)CC1	-	.	-	28	-	-	-	-
